Measured values as given in ChEMBL document CHEMBL1125062, “Structure-activity relationships for the carboxy-terminus truncated analogues of angiotension II, a new class of angiotensin II antagonists” (J Med Chem, 1990).
Where a SMILES comes first, the peptide text is derived from it. [ ]: non-standard residue; d: D form. Sar = CNCC(=O)O

What was measured:
[1] = organism: Oryctolagus cuniculus; assay: In vitro myotropic property on the isolated rabbit aorta, expressed as pA2; assay type: functional; details: read-out: pA2 (converted)
Procedure, shortened: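 Aortic rings from male New Zealand white rabbits (2-2.5 kg) equilibrated 1 h, then set at ~1 g passive tension. Paired rings were used: one received cumulative AII, the other AII with the peptide added 5 min before. AII was given at 30-min intervals with Krebs washes. Responses were taken as % of control maximal contraction, and pA2 was derived by Schild analysis.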

[2] = system: Rattus norvegicus; assay: Variation of MAP induced bolus injection of 100 ug/kg of compound during infusion in rat reported as % of control (100) at a dose of 10 ug/kg; assay type: functional
Procedure, shortened: (§1)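 Same ganglion-blocked, Inactin-anaesthetized rat preparation, with MAP recorded via femoral artery catheter. Antagonist was infused iv for 20 min at 10, 30, 60 or 100 µg/kg per min before AII 30 ng/kg iv bolus challenge. After infusion stopped, AII was repeated at 5-10-min intervals for 1 h. The pressor response was expressed as % of control at 5-60 min, mean ± SEM, n = 2-6.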

[3] = system: Rattus norvegicus; assay: Percentage of pressor response to antagonize the effect of bolus injection of compound at a dose of 30 ug/kg per min in rat; assay type: functional
[4] = system: Rattus norvegicus; assay: In vivo activity to antagonize the effect of bolus injection of compound at 30 ug/kg in rat; assay type: functional; details: in the assay text read “angiotensin II at 30 ng/kg” for “compound at 30 ug/kg”
Procedure, shortened: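 Male Sprague-Dawley rats (240-400 g) under Inactin (100 mg/kg ip), ganglion-blocked with mecamylamine 3 mg/kg iv and atropine ip. AII 30 ng/kg iv bolus was given four times at 10-min intervals as baseline. Peptide was infused iv for 20 min, then AII was rechallenged. Endpoint was the smallest infusion dose (µg/kg per min) fully blocking the bolus, with time to ~50% recovery after infusion stopped.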

[5] = system: Rattus norvegicus; assay: Variation in mean arterial pressure after 10 min of antagonist infusion at a dose of 10 ug/kg
[6] = system: Rattus norvegicus; assay: Variation of MAP induced bolus injection of 60 ug/kg of compound during infusion in rat reported as % of control (100) at a dose of 10 ug/kg; assay type: functional; procedure, shortened: as §1
[7] = system: Rattus norvegicus; assay: Percentage of pressor response to antagonize the effect of bolus injection of compound at a dose of 30 ug/kg/min in rat; assay type: functional
[8] = system: Rattus norvegicus; assay: Drinking water response evaluated in conscious rat at a dose of 500 pmol icv; assay type: functional
Procedure, shortened: (§2)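 Conscious Sprague–Dawley rats given AII 100 pmol icv to induce water drinking. Test peptide was given icv at 500 or 2500 pmol, and the drinking response was recorded.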

[9] = system: Rattus norvegicus; assay: Drinking water response evaluated in conscious rat at a dose of 2500 pmol icv; assay type: functional; procedure, shortened: as §2
[10] = system: Rattus norvegicus; assay: Variation in mean arterial pressure after 60 min of antagonist infusion at a dose of 10 ug/kg
[11] = system: Rattus norvegicus; assay: Variation in mean arterial pressure after 5 min of antagonist infusion at a dose of 10 ug/kg
[12] = system: Rattus norvegicus; assay: Variation in mean arterial pressure after 20 min of antagonist infusion at a dose of 10 ug/kg
[13] = system: Rattus norvegicus; assay: Variation in mean arterial pressure after 40 min of antagonist infusion at a dose of 10 ug/kg
[14] = system: Rattus norvegicus; assay: In vivo activity to antagonize the effect of bolus injection of angiotensin II at 30 ng/kg in rat
[15] = organism: Rattus norvegicus; assay: In vitro myotropic property in rat isolated uterus, expressed as pA2; assay type: functional; details: read-out: pA2 (converted)
[16] = system: Rattus norvegicus; assay: In vivo activity to antagonize the effect of bolus injection of angiotensin II at 30 ng/kg in rat; remark: listed apart in the source
[17] = organism: Rattus norvegicus; assay: In vitro myotropic property in rat stomach, expressed as pA2; assay type: functional; details: read-out: pA2 (converted)
[18] = system: Rattus norvegicus; assay: Variation in mean arterial pressure after 40 min of antagonist infusion at a dose of 30 ug/kg
[19] = system: Rattus norvegicus; assay: Variation of MAP induced bolus injection of 30 ng/kg of compound during infusion in rat reported as % of control (100) at a dose of 30 ug/kg; assay type: functional; details: in the assay text read “10 ug/kg” for “30 ug/kg”; procedure, shortened: as §1
[20] = system: Rattus norvegicus; assay: Variation in mean arterial pressure after 40 min of antagonist infusion at a dose of 10 ug/kg; remark: listed apart in the source
[21] = system: Rattus norvegicus; assay: Variation in mean arterial pressure after 5 min of antagonist infusion at a dose of 10 ug/kg; remark: listed apart in the source
[22] = system: Rattus norvegicus; assay: Variation in mean arterial pressure after 10 min of antagonist infusion at a dose of 10 ug/kg; remark: listed apart in the source
[23] = system: Rattus norvegicus; assay: Variation in mean arterial pressure after 60 min of antagonist infusion at a dose of 10 ug/kg; remark: listed apart in the source
[24] = system: Rattus norvegicus; assay: Variation in mean arterial pressure after 20 min of antagonist infusion at a dose of 10 ug/kg; remark: listed apart in the source

## CC[C@H](C)[C@H](NC(=O)[C@H](Cc1ccc(O)cc1)NC(=O)[C@@H](NC(=O)[C@H](CCCN=C(N)N)NC(=O)CNC)C(C)C)C(=O)N[C@@H](Cc1c[nH]cn1)C(=O)N1CCC[C@H]1C(=O)O [listing 1 of 2 here]
[1]
  Kb: 31.6 nM

## CC[C@H](C)[C@H](NC(=O)[C@H](Cc1ccc(O)cc1)NC(=O)[C@@H](NC(=O)[C@H](CCCN=C(N)N)NC(=O)CNC)C(C)C)C(=O)N[C@@H](Cc1c[nH]cn1)C(=O)N1CCC[C@H]1C(=O)O [listing 2 of 2 here]
[2]
  Control: 9%
[3]
  Agonist activity: 45%
[4]
  Antagonist activity: >100 µg/min/kg
[5]
  Pressor response, % of control: 36%

## CC[C@H](C)[C@H](NC(=O)[C@H](Cc1ccc(O)cc1)NC(=O)[C@@H](NC(=O)[C@H](CCCN=C(N)N)NC(=O)CNC)C(C)C)C(=O)N[C@@H](Cc1c[nH]cn1)C(=O)N1CCC[C@H]1C(N)=O [listing 1 of 2 here]
[1]
  Kb: 25.1 nM

## CC[C@H](C)[C@H](NC(=O)[C@H](Cc1ccc(O)cc1)NC(=O)[C@@H](NC(=O)[C@H](CCCN=C(N)N)NC(=O)CNC)C(C)C)C(=O)N[C@@H](Cc1c[nH]cn1)C(=O)N1CCC[C@H]1C(N)=O [listing 2 of 2 here]
[6]
  Control: 6%
[7]
  Agonist activity: 60%
[8]
  Water intake: 10 ml 20min-1
[4]
  Antagonist activity: 60 µg/min/kg
[9]
  Water intake: 10.8 ml 20min-1

## CC[C@H](C)[C@H](NC(=O)[C@H](Cc1ccc(OC)cc1)NC(=O)[C@@H](NC(=O)[C@H](CCCN=C(N)N)NC(=O)CNC)C(C)C)C(=O)N[C@@H](Cc1c[nH]cn1)C(=O)N1CCC[C@H]1C(N)=O [listing 1 of 2 here]
[1]
  Kb: 20 nM

## CC[C@H](C)[C@H](NC(=O)[C@H](Cc1ccc(OC)cc1)NC(=O)[C@@H](NC(=O)[C@H](CCCN=C(N)N)NC(=O)CNC)C(C)C)C(=O)N[C@@H](Cc1c[nH]cn1)C(=O)N1CCC[C@H]1C(N)=O [listing 2 of 2 here]
[10]
  MAP: 100%
[2]
  Control: 19%
[11]
  MAP: 70%
[12]
  Pressor response, % of control: 89%
[13]
  Pressor response, % of control: 91%
[7]
  Agonist activity: 65%
[4]
  Antagonist activity: >100 µg/min/kg
[5]
  Pressor response, % of control: 86%

## CC[C@H](C)[C@H](NC(=O)[C@H](Cc1ccc(O)cc1)NC(=O)[C@@H](NC(=O)[C@H](CCCN=C(N)N)NC(=O)[C@@H](N)CC(=O)O)C(C)C)C(=O)N[C@@H](Cc1c[nH]cn1)C(=O)N1CCC[C@@H]1C(=O)O
[1]
  Kb: > 1000 nM
[14]
  Antagonist activity: >300 µg/min/kg
[8]
  Water intake: 6.1 ml 20min-1

## CC[C@H](C)[C@H](NC(=O)[C@H](Cc1ccc(OC)cc1)NC(=O)[C@@H](NC(=O)[C@H](CCCN=C(N)N)NC(=O)CNC)C(C)C)C(=O)N[C@@H](Cc1c[nH]cn1)C(=O)N1CCC[C@H]1C(=O)N[C@@H](Cc1ccccc1)C(=O)O
[15]
  Kb: 25.1 nM
[16]
  Antagonist activity: 30 µg/min/kg
[3]
  Agonist activity: 60%
[8]
  Water intake: 3.1 ml 20min-1

## CNCC(=O)N[C@@H](CCCN=C(N)N)C(=O)N[C@H](C(=O)N[C@@H](Cc1ccc(O)cc1)C(=O)N[C@H](C(=O)N[C@@H](Cc1c[nH]cn1)C(=O)N1CCC[C@H]1C(=O)N[C@@H](C)C(=O)O)C(C)C)C(C)C [listing 1 of 2 here]
[17]
  Kb: 5.01 nM

## CNCC(=O)N[C@@H](CCCN=C(N)N)C(=O)N[C@H](C(=O)N[C@@H](Cc1ccc(O)cc1)C(=O)N[C@H](C(=O)N[C@@H](Cc1c[nH]cn1)C(=O)N1CCC[C@H]1C(=O)N[C@@H](C)C(=O)O)C(C)C)C(C)C [listing 2 of 2 here]
[18]
  Pressor response, % of control: 96%
[10]
  MAP: 94%
[19]
  Control: 0%
[2]; in the assay text read “30 ng/kg of angiotensin II” for “100 ug/kg of compound”
  Control: 0%
[11]
  MAP: 29%
[12]
  Pressor response, % of control: 78%
[13]
  Pressor response, % of control: 96%
[4]
  Antagonist activity: 10 µg/min/kg
[5]
  Pressor response, % of control: 50%

## CC[C@H](C)[C@H](NC(=O)[C@H](Cc1ccc(O)cc1)NC(=O)[C@@H](NC(=O)[C@H](CCCN=C(N)N)NC(=O)[C@@H](N)CC(=O)O)C(C)C)C(=O)N[C@@H](Cc1c[nH]cn1)C(=O)N(C)CC(N)=O (H-DRVYIH[Sar]-NH2)
[1]
  Kb: > 1000 nM

## CC[C@H](C)[C@H](NC(=O)[C@H](Cc1ccc(O)cc1)NC(=O)[C@@H](NC(=O)[C@H](CCCN=C(N)N)NC(=O)CNC)C(C)C)C(=O)N[C@@H](Cc1c[nH]cn1)C(N)=O (H-[Sar]RVYIH-NH2)
[1]
  Kb: > 1000 nM

## CC[C@H](C)[C@H](NC(=O)[C@H](Cc1ccc(O)cc1)NC(=O)[C@@H](NC(=O)[C@H](CCCN=C(N)N)NC(=O)CNC)C(C)C)C(=O)N[C@@H](Cc1c[nH]cn1)C(=O)N(C)C (H-[Sar]RVYIH-NMe2) [listing 1 of 2 here]
[1]
  Kb: 89.1 nM

## CC[C@H](C)[C@H](NC(=O)[C@H](Cc1ccc(O)cc1)NC(=O)[C@@H](NC(=O)[C@H](CCCN=C(N)N)NC(=O)CNC)C(C)C)C(=O)N[C@@H](Cc1c[nH]cn1)C(=O)N(C)C (H-[Sar]RVYIH-NMe2) [listing 2 of 2 here]
[2]
  Control: 5%
[20]
  Pressor response, % of control: 67%
[21]
  Pressor response, % of control: 10%
[22]
  Pressor response, % of control: 13%
[3]
  Agonist activity: 50%
[4]
  Antagonist activity: 100 µg/min/kg
[23]
  MAP: 82%
[24]
  Pressor response, % of control: 28%

## CC[C@H](C)[C@H](NC(=O)[C@H](Cc1ccc(O)cc1)NC(=O)[C@@H](NC(=O)[C@H](CCCN=C(N)N)NC(=O)CNC)C(C)C)C(=O)N[C@@H](Cc1c[nH]cn1)C(=O)NCC(N)=O (H-[Sar]RVYIHG-NH2)
[1]
  Kb: > 1000 nM

## CC[C@H](C)[C@H](NC(=O)[C@H](Cc1ccc(O)cc1)NC(=O)[C@@H](NC(=O)[C@H](CCCN=C(N)N)NC(=O)CNC)C(C)C)C(=O)N[C@@H](Cc1c[nH]cn1)C(=O)N(C)CC(N)=O (H-[Sar]RVYIH[Sar]-NH2)
[1]
  Kb: > 1000 nM

## H-DRVYIH-NH2
[1]
  Kb: > 1000 nM
